Test results as given in ChEMBL document CHEMBL1667839, “Discovery of new anti-depressants from structurally novel 5-HT3 receptor antagonists: design, synthesis and pharmacological evaluation of 3-ethoxyquinoxalin-2-carboxamides” (Bioorg Med Chem Lett, 2011).

Columns and labels:
[1] = biological target: T1, 5-hydroxytryptamine receptor 3A (Cavia porcellus, UniProt O70212); assay: Antagonist activity at 5-HT3 receptor in guinea pig ileum muscle; format: functional, tissue-based; conditions: read-out: pA2 (converted)
T1 sequence (O70212 whole entry): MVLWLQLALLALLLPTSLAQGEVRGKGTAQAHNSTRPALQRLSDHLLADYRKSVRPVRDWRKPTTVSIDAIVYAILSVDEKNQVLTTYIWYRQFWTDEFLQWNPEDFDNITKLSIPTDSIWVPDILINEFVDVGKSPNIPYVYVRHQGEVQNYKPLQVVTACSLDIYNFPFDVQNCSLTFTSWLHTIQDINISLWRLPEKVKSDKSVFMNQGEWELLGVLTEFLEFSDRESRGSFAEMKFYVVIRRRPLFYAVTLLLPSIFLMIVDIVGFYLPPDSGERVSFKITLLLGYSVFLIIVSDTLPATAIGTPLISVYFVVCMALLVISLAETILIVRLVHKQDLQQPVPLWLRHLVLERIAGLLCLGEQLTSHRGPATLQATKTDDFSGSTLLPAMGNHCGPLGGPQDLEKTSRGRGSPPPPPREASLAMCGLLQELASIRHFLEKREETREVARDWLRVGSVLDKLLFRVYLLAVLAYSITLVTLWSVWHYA
Outline: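 Longitudinal muscle myenteric plexus preparation from ileum of male Dunkin Hartley guinea pigs (350-400 g); antagonism measured against the 5-HT3 agonist 2-methyl-5-HT and expressed as pA2 by literature methods; mean of two separate experiments.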

Mus musculus [2] = assay: Antidepressant activity in mouse assessed as immobility time at 1 mg/kg, ip by forced swimming test; format: functional; conditions: route intraperitoneal
Mus musculus [3] = assay: Antipsychotic activity in Swiss Albino mouse assessed as spontaneous locomotor score at 1 mg/kg, ip measured for 10 mins by actophotometer; format: functional; conditions: route intraperitoneal
Outline: (§1)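 Swiss Albino mice (23 ± 2 g) given compound intraperitoneally in 10% PEG-400 in water; spontaneous locomotor activity counted in an actophotometer over 10 min as locomotor score; n = 8 per group, mean; one-way ANOVA with Dunnett's test versus vehicle-treated group.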

Mus musculus [4] = assay: Antidepressant activity in Swiss Albino mouse assessed as immobility time at 0.5 mg/kg, ip by forced swimming test (reference value: 165.6 +/- 03.2 sec); format: functional; conditions: route intraperitoneal
Mus musculus [5] = assay: Antidepressant activity in Swiss Albino mouse assessed as immobility time at 2 mg/kg, ip by forced swimming test; format: functional; conditions: route intraperitoneal
Mus musculus [6] = assay: Antipsychotic activity in Swiss Albino mouse assessed as spontaneous locomotor score at 0.5 mg/kg, ip measured for 10 mins by actophotometer; format: functional; conditions: route intraperitoneal; outline: as §1
Mus musculus [7] = assay: Antipsychotic activity in Swiss Albino mouse assessed as spontaneous locomotor score at 2 mg/kg, ip measured for 10 mins by actophotometer; format: functional; conditions: route intraperitoneal; outline: as §1

SMILES	Kb [1] [nM]	Time (Mus musculus [2]) [s]	Activity (Mus musculus [3]) [score]	Time (Mus musculus [4]) [s]	Time (Mus musculus [5]) [s]	Activity (Mus musculus [6]) [score]	Activity (Mus musculus [7]) [score]
CCOc1nc2ccccc2nc1C(=O)Nc1cccnc1	15800	144	365	–	–	–	–
CCOc1nc2ccccc2nc1C(=O)NCCN(C)C	126	117.7	349	133.6	96	345	343
CCOc1nc2ccccc2nc1C(=O)N1CCN(c2ccc(OC)cc2)CC1	158	114.6	356	159	121.6	352	361
CCOc1nc2ccccc2nc1C(=O)N1CCN(Cc2ccccc2)CC1	25100	160	366	–	–	–	–
CCOc1nc2ccccc2nc1C(=O)N1CCN(c2ccc(Cl)cc2)CC1	1000	146.6	364	–	–	–	–
CCOc1nc2ccccc2nc1C(=O)N1CCN(c2cccc(Cl)c2)CC1	251	110.6	352	83.6	76.6	361	358
CCOc1nc2ccccc2nc1C(=O)NCCc1c[nH]c2ccccc12	63.1	104	350	150.3	79.3	366	355
CCOc1nc2ccccc2nc1C(=O)N1CCN(c2ccccc2)CC1	10000	134	382	–	–	–	–
Cc1nccn1CC1CCc2c(c3ccccc3n2C)C1=O (stereo not drawn) [ONDANSETRON]	–	100.4	388	130.2	95.1	368	400
CCOc1nc2ccccc2nc1C(=O)N1CCN(CC)CC1	31.6	98	360	159.3	128	349	352
CCOc1nc2ccccc2nc1C(=O)N1CCN(c2cccc(C(F)(F)F)c2)CC1	7940	148	356	–	–	–	–
C=CCN1CCN(C(=O)c2nc3ccccc3nc2OCC)CC1	158	127	360	152	118	345	352
CCOc1nc2ccccc2nc1C(=O)NCCN(CC)CC	20000	162	362	–	–	–	–
CCOc1nc2ccccc2nc1C(=O)N1CCN(C)CC1	20	94	350	125	130	353	356
CCOc1nc2ccccc2nc1C(=O)Nc1ccc(N(CC)CC)cc1	10000	145	374	–	–	–	–
CCOc1nc2ccccc2nc1C(=O)N1CCN(c2ccccc2OC)CC1	100	113.3	360	115.3	122	351	366
